NSD2 inh = NSD2 (human) methyltransferase inhibition; actives 0.54% (n = 310,000); inhibition, % at 12.5 µM; NSD2 peptide methylation, AlphaScreen, 120 min; in the data active = inhibition above about 50%
UHRF1 MBD2 ctr = UHRF1 methyl-DNA binding inhibition; Q96T88; UHRF1 binding to methylated oligo, TR-FRET; inhibition, % at 4.4 µM; actives 0.75% (n = 370,000); AID 687016; in the data active = inhibition above about 21%;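 also: UHRF1 SRA domain binding a hemimethylated CpG hairpin DNA probe; 0% = median of test compound wells and 100% = reference inhibitor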
Target sequence (Q96T88 whole entry, looked up, the tested form may be a part): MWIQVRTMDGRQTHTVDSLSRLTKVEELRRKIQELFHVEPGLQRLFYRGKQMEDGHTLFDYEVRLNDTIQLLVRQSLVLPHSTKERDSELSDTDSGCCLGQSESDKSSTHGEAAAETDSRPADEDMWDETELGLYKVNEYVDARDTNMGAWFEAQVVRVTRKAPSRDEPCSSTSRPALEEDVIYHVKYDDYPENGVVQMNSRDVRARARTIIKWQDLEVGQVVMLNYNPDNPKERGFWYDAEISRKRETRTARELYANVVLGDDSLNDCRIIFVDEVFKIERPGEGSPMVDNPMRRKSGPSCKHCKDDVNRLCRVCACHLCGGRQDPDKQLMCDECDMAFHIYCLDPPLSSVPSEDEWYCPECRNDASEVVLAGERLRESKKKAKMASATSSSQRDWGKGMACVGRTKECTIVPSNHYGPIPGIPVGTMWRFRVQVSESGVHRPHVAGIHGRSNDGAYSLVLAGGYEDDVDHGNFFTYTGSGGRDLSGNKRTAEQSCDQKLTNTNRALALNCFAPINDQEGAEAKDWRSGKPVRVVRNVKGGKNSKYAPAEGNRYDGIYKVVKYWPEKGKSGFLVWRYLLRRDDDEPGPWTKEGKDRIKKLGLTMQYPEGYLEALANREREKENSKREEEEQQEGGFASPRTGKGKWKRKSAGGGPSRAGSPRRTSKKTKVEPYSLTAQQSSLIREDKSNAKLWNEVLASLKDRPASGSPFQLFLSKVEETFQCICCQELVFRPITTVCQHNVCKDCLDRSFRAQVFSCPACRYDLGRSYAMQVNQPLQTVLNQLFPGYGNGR
CASP6 VEID inh = caspase-6 (human) enzyme inhibition; P55212; purified caspase-6, Z-VEID-R110 cleavage fluorescence; inhibition, % at 12.5 µM; actives 0.53% (n = 350,000); AID 686996;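 active = mean inhibition across replicates at least about 35%, with every replicate also reaching that limit, limit read from the data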;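 also: 0% = median of neutral control wells and 100% = no fluorescence left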
MBD2 inh = MBD2-methylated oligo binding inhibition; inhibition, % at 4.4 µM; AID 686964; TR-FRET, MBD2 binding to methylated oligonucleotide; Q9UBB5; actives 0.31% (n = 370,000); in the data active = inhibition above about 13%
LEDGF integ inh = blocks HIV-1 LEDGF/p75-dependent DNA integration. TR-FRET IN-LEDGF/p75 DNA integration, Eu/Cy5. inhibition, % at 3.7 µM. actives 0.64% (n = 370,000). AID 743269;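 active = inhibition above the screen-wide mean plus 3 SD, cut at about 13% in these data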;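 also: signal is the Cy5 over europium emission ratio at 671 and 618 nm; 0% = plate median of compound wells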
TDP2 absorb = TDP2 (human) inhibition, absorbance primary screen; recombinant TDP2, T5PNP hydrolysis, p-nitrophenol absorbance 415 nm; O95551; inhibition, % at 12.8 µM; actives 0.34% (n = 370,000);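 active = inhibition above the mean of all tested compounds plus 3 SD, set per campaign, cut at about 25% in these data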;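 also: 0% = DMSO with enzyme and 100% = buffer with substrate but no TDP2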
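System – recombinant human TDP2 · Amount – 120 nM TDP2 per well · Buffer or medium – Mg2+-containing Tris-HCl buffer, pH 7.5 · Reagent – T5PNP substrate, 5 mM · Dosing – 12.8 µM single point, 1% DMSO · Incubation – 2 h at 37 °C · Measured by – epi absorbance · Read-out basis – percent inhibition · Benchmarks – high control without enzyme, low control DMSO plus TDP2 · Repeats – singlicate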
TDP2 inh conf = human TDP2 inhibition, confirmation. shares compounds with TDP2 absorb. recombinant human TDP2, absorbance read-out. inhibition, % at 12.8 µM. actives 22% (n = 1,100). AID 743263; in the data active = inhibition above about 25%;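 also: 0% = vehicle with enzyme and 100% = no enzyme buffer only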
Active calls of the source: *; . = not tested or not shown. Only some compounds are listed: those with a hit (about 1.9% of all), similar ones and a draw of the others.

SMILES | NSD2 inh | UHRF1 MBD2 ctr | CASP6 VEID inh | MBD2 inh | LEDGF integ inh | TDP2 absorb | TDP2 inh conf
c1ccc(CN2CN=C(Nc3nc4ccccc4s3)NC2)cc1 | 0.6 | 0.2 | . | -3.7 | 2.6 | 0.3 | .
Brc1ccccc1OCCN1CCOCC1 | -3.3 | -2.3 | -2.8 | -3.6 | 2.7 | 25.6* | 3.5
COCC(=O)Nc1ccc2c(c1)C(=O)N(C)C[C@@H](OC)[C@H](C)CN(C)[C@@H](C)CO2 | . | . | -1.4 | . | . | . | .
COc1ccc(CN(C)CC2CCCN(CCc3ccccc3C)C2)cc1O (configuration not stated) | 10.1 | 0.0 | -24.5 | 4.3 | 0.7 | -1.3 | .
Cc1c(Cl)cnc(NC(=O)COC(=O)c2ccc([N+](=O)[O-])s2)c1Cl | 17.9 | -0.6 | 16.9 | -4.7 | 1.6 | 37.2* | 22.1
CC(=O)c1ccc(NC(=O)CNC2CCCCC2)cc1 | 0.1 | 2.7 | -7.5 | 8.0 | -3.7 | 26.3* | 2.1
Cc1ccc(CNc2ncc(-c3ccccc3)n2C)o1 | 7.7 | -1.7 | -3.9 | -5.6 | 1.7 | 11.8 | .
O=c1c(-c2ccccc2Cl)coc2c(CN3CCCCC3)c(O)ccc12 | 38.6 | -1.8 | -4.4 | -1.1 | -0.1 | -3.8 | .
Cc1nc2cc(NC(=O)N(C)c3ccc4ccccc4c3)ccc2o1 | 2.0 | -4.6 | . | -10.7 | 11.2 | 43.9* | -4.5
COCCOC(=O)C1=C(C)N(c2ccccc2)C(=S)NC1c1ccccc1C(F)(F)F (configuration not stated) | -1.5 | -0.5 | 1.3 | 0.9 | 0.4 | 3.4 | .
O/N=C1\CCC\C1=C/c1ccco1 | 3.6 | 6.1 | . | -3.0 | 7.2 | -7.9 | .
O=C(Nc1ccc(Cl)cc1)N[C@H]1CC[C@@H](CCNS(=O)(=O)c2ccccc2F)O[C@H]1CO | . | . | -3.2 | . | . | . | .
O=C(Cc1ccccn1)N[C@@H]1CC[C@@H](CCn2cc(-c3ccccc3)nn2)O[C@H]1CO | . | . | 1.9 | . | . | . | .
Cc1c(C#N)c(N)nc2c3c(sc12)NC(=O)CC3c1ccc(F)cc1 (configuration not stated) | -1.2 | 1.6 | . | 4.9 | 0.6 | -0.2 | .
C/C(=N/NS(=O)(=O)c1ccc(Br)cc1)c1c[nH]c2ccccc12 | 4.0 | 2.1 | 2.5 | 3.0 | -2.1 | 24.6* | 6.0
COCC(=O)N1CCC2(CC1)CN(Cc1nccs1)[C@@H](CO)c1c2c2ccc(OC)cc2n1C | . | . | -1.9 | . | . | . | .
CCC(=O)NC(c1cccs1)c1cc([N+](=O)[O-])c2cccnc2c1OC (configuration not stated) | . | -0.7 | 30.8 | -14.2 | 6.8 | 69.8* | 18.5
N#Cc1ccc(OCc2ccc(C(=O)O)o2)cc1 | -0.6 | -0.6 | -0.5 | -3.0 | -3.0 | 25.6* | 1.6
CC(=O)Nc1c(C(=O)Nc2ccc3c(c2)OCO3)oc2ccccc12 | -0.3 | -1.0 | 2.0 | -2.1 | -6.3 | -15.8 | .
COc1ccc(N2C(=O)CC(Nc3ccc(N4CCOCC4)cc3)C2=O)c(OC)c1 (configuration not stated) | 4.0 | -5.9 | 9.5 | -9.3 | 11.5 | 24.6* | 6.9
C[C@@H]1CCCCO[C@H](CN(C)Cc2ccccc2)[C@@H](C)CN([C@@H](C)CO)C(=O)c2cc(NC(=O)Nc3cccc4ccccc34)ccc2O1 | . | . | 0.1 | . | . | . | .
C[C@H]1CN([C@@H](C)CO)C(=O)c2ccccc2-c2ccccc2CO[C@H]1CN(C)C(=O)Nc1ccccc1C(F)(F)F | . | . | 0.8 | . | . | . | .
CO[C@@H](CN(C)Cc1nccs1)[C@@H](C)CN([C@H](C)CO)S(=O)(=O)c1ccc(C)cc1 | . | . | 0.6 | . | . | . | .
CC(=O)c1ccc(OCc2cc(C(=O)NC(C)Cc3ccccn3)no2)cc1 (configuration not stated) | 1.2 | -2.3 | 0.6 | 1.8 | 0.9 | 30.0* | 4.8
CCN(CC)CCNC(=O)CCc1c(C)nc2c(c(C)nn2-c2ccc(C)c(C)c2)c1C | 11.0 | 6.1 | -23.9 | 7.8 | 2.6 | -0.5 | .
SMILES | NSD2 inh | UHRF1 MBD2 ctr | CASP6 VEID inh | MBD2 inh | LEDGF integ inh | TDP2 absorb | TDP2 inh conf
CN(CCOc1ccccc1)CC(=O)Nc1ccc(S(=O)(=O)N2CCCC2)cc1 | . | 24.6* | -0.3 | 11.1 | -0.3 | 30.0* | -4.6
COc1ccc(NC(=O)c2cc(-c3ccc(C)c(C)c3O)n[nH]2)cc1Cl | -2.7 | 0.8 | 2.0 | -2.2 | 2.2 | 74.8* | 2.1
CCN1CCN(CC(=O)Nc2ccc(C(C)=O)cc2)CC1 | 4.0 | -1.0 | -16.3 | -1.9 | 0.2 | 37.7* | -2.9
CCOC(=O)c1c(C)[nH]c(C)c1S(=O)(=O)N1c2ccccc2CC1C (configuration not stated) | 5.7 | 3.0 | -2.2 | 0.9 | 0.1 | 54.7* | 4.0
Cc1ccccc1NC(=O)CN1C(=O)S/C(=C\c2ccc(-c3cc(C(=O)O)ccc3C)o2)C1=O | 14.4 | 19.3 | 0.4 | 7.5 | -0.7 | 2.3 | .
C=CCOC(=O)[C@@H]1[C@H]2C(=O)O[C@H](c3ccccc3)[C@H](c3ccccc3)N2[C@H](c2ccc(OCCOC(=O)[C@@H]3C[C@@H]4C(=O)N[C@@H](Cc5ccccc5)C(=O)N4[C@@H]3c3ccc(O)cc3)cc2)[C@@]12C(=O)Nc1ccc(I)cc12 | . | . | 0.8 | . | . | . | .
O=C(Nc1ccc(S(=O)(=O)Nc2nccs2)cc1)C1CC(=O)N(c2ccc(Cl)cc2)C1 (configuration not stated) | 1.8 | 0.1 | -0.9 | 1.6 | -2.2 | 5.1 | .
Cc1ccc(NC(=O)[C@H](NC(=O)[C@@H]2Cc3ccccc3CN2)c2ccccc2)c(C)c1 | 3.7 | -0.9 | 4.6 | 2.6 | -6.8 | -0.6 | .
Cc1ccccc1NC1=C/C(=N\S(=O)(=O)c2cccs2)c2ccccc2C1=O | 43.8 | -1.5 | . | -4.8 | 46.7* | 62.4* | 75.0*
CCCN=C(C)c1c(-c2ccccc2)[nH]n(-c2nc3ccccc3s2)c1=O | 27.3 | -0.9 | . | -4.5 | 0.8 | 8.2 | .
CN(C)CCNc1ccc2ncn3c4ccc(O)cc4c(=O)c1c23 | 21.3 | -67.1 | 25.5 | 1.4 | 8.3 | 31.0* | 9.6
Cc1cc(OC(=O)c2ccccc2)n(CCC#N)n1 | 1.0 | 4.7 | . | 0.2 | 13.2 | 50.5* | 10.7
CCOC(=O)c1c(C)[nH]c(C(=O)CN2CC(C)OC(C)C2)c1C (configuration not stated) | 0.6 | 1.6 | . | 3.3 | 2.8 | 28.9* | 1.4
COCCNC(=O)c1cc2c(=O)n3cccc(C)c3nc2n1C | . | 5.8 | -2.5 | -0.3 | -1.5 | -5.1 | .
COc1ccc2nc3ccccc3nc2c1N | 41.3 | -8.2 | 4.7 | -28.5 | 3.4 | 39.0* | 7.8
COc1ccc(S(=O)(=O)N(C)C[C@H]2Oc3ccc(NC(=O)C4CC4)cc3C(=O)N([C@@H](C)CO)C[C@H]2C)cc1 | . | . | -2.2 | . | . | . | .
COc1ccc(/C=C/C(=O)NC2CCN(Cc3ccccc3)CC2)cc1OC | 2.0 | -3.9 | -9.7 | 0.4 | 1.3 | 27.9* | -8.4
COc1ccccc1C(=O)Nc1nc(C)cc(C)n1 | -3.5 | 1.0 | 4.3 | 3.4 | -3.2 | 25.1* | 1.0
C=CCSc1nnc(COc2ccc(=O)n(-c3ccccc3)n2)n1CC | 2.1 | -1.9 | -4.0 | -2.7 | -1.5 | 24.6* | 5.8
Cc1[nH]n(-c2ccccc2)c(=O)c1C=NCc1ccncc1 | . | -5.7 | -2.8 | -7.5 | 1.4 | 26.8* | 3.0
C[C@@H]1CN([C@H](C)CO)C(=O)c2cccc(NC(=O)Nc3ccc(C(F)(F)F)cc3)c2O[C@H]1CN(C)S(=O)(=O)c1cn(C)cn1 | . | . | -0.1 | . | . | . | .
